TAAR1 ag: human TAAR1 agonists, primary screen, Fluo-8 calcium fluorescence, CHO RD-HGA16 cells; activation, % at 3 µM; actives 0.99% (n = 360,000); vehicle wells 0%, saturating PEA agonist 100%; Trace amine-associated receptor 1 (Homo sapiens), Q96RJ0;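 active = activation above the mean activation of all test compounds in the run plus 3 SD, cut at about 38% in these data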
Target sequence (Q96RJ0 whole entry, looked up): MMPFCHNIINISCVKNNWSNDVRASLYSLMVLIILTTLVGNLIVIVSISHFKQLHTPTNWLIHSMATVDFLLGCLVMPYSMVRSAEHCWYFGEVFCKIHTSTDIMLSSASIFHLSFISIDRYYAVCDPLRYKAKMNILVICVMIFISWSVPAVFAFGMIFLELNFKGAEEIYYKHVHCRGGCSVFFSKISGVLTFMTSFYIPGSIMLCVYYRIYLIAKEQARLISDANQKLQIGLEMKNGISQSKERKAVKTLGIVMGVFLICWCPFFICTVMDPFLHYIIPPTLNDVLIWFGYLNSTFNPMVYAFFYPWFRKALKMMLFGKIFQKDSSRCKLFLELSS
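Test system: RD-HGA16 (CHO) cells co-expressing Gα16 and hTAAR1 | Doses: Single dose, 3 µM | Schedule: 17-24 h seeding, 75 min 37 °C dye, 30 min RT | Evaluation: % activation from peak over basal fluorescence ratio, DMSO-to-PEA scaled | Technique: Kinetic Fluo-8 calcium fluorescence | Benchmarks: Low control DMSO, high control PEA (EC100)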
GPR7 antagonist: GPR7 receptor antagonists, primary screen, cell-based, fluorescence, single concentration. Neuropeptides B/W receptor type 1 (Homo sapiens), P48145. GPR7-expressing cells, fluorescence antagonist assay. inhibition, % at 4.4 µM. actives 1.1% (n = 290,000); in the data active = inhibition above about 16%, passing the limit was not always enough;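 also: cells stimulated with the agonist NPW; 0% = agonist with vehicle and 100% = vehicle without agonist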
Target sequence (P48145 whole entry, looked up): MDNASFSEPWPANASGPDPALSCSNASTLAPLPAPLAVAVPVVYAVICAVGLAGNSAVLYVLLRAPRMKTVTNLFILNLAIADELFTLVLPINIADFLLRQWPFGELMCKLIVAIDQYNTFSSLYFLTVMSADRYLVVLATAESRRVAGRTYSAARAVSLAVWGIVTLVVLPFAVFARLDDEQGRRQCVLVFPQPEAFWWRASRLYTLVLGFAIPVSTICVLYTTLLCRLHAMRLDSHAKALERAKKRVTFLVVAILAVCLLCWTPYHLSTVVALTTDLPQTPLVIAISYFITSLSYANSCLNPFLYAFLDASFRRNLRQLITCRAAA
OX1R antag-1: antagonists of human orexin 1 receptor (OX1R) | OX1R-expressing cells, FRET antagonist read-out | inhibition, % at 6.6 µM | actives 1.8% (n = 330,000); in the data active = inhibition mostly above about 38%, no sharp cut-off; inactive = mostly below about 40%;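 also: 0% = agonist challenge alone and 100% = reference antagonist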
OX1R antag-2: OX1R (HCRTR1) antagonists, primary screen, fluorescence, CHO/OX1R cells, Fluo-8 calcium, orexin A | Orexin/Hypocretin receptor type 1 (Homo sapiens), O43613 | Fluo-8 calcium fluorescence | inhibition, % at 5 µM | actives 0.43% (n = 330,000) | AID 434989, 2010;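 active = inhibition above its plate's threshold, mean inhibition of all tested compounds on the plate plus 3 SD, cut at about 37% in these data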;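 also: 0% = orexin A challenge wells and 100% = SB-334867-A antagonist wells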
CHO parental Ca: ATP-evoked calcium signal inhibitors, parental CHO, primary screen, counter-screen for OX1R antagonist project, cell-based, fluorescence, Fluo-8 calcium dye; parental CHO-K1, ATP-induced calcium, Fluo-8 fluorescence; inhibition, % at 5.6 µM; AID 463079, 2010; actives 0.63% (n = 330,000);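 active = inhibition above that plate's mean sample inhibition plus 3 SD, cut at about 26% in these data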;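 also: 0% = ATP-challenged DMSO wells and 100% = DMSO wells without ATP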
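Assay system – parental CHO cells · Reagent – ATP stimulus · Detection – intracellular calcium via Fluo-8 no-wash fluorescent dye · Evaluation – percent inhibition of ATP-evoked calcium rise, normalized to controls · Controls – ATP wells versus no-ATP DMSO wells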
TAAR1 antag: human TAAR1 antagonists, primary screen, Fluo-8 calcium fluorescence, CHO RD-HGA16 cells; antagonist; inhibition, % at 3 µM; actives 1.5% (n = 360,000); AID 624466, 2012;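 active = inhibition above a per-plate cutoff, the mean inhibition of test compounds on that plate plus 3 SD, cut at about 49% in these data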;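 also: 0% = DMSO plus EC80 beta-PEA response and 100% = DMSO alone without agonist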
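Material: RD-HGA16 CHO cells with stable hTAAR1 and Gα16; Dosing: single nominal final test compound concentration of 3 µM; Schedule: seeding 17-24 h prior, 75-min 37 °C, 30-min RT dye loading; Detection: kinetic Fluo-8 calcium fluorescence measurement; Measure: % inhibition from peak post-agonist over basal fluorescence ratio; Benchmarks: vehicle and agonist controls.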
Starred values were filed as active, the others as inactive. In the library only some 4.6% were active in any assay of this set; here they are far more common.

Results for O=C(O)c1cccc(Nc2ccc([N+](=O)[O-])c3nonc23)c1 ?
TAAR1 ag: 4; GPR7 antagonist: -5; OX1R antag-1: 34*; OX1R antag-2: -25; CHO parental Ca: -2; TAAR1 antag: 6

How did CCN(CC)c1ccc(-c2nn3c(-c4ccccc4OC)nnc3s2)cc1 do in these assays?
GPR7 antagonist: 0; OX1R antag-1: 39*; OX1R antag-2: 29; CHO parental Ca: 30*

How did Clc1ccc(/C(Cc2nc3ccccc3[nH]2)=N\Nc2ccccc2)cc1 do in these assays?
TAAR1 ag: 2; GPR7 antagonist: -18; OX1R antag-1: 14; OX1R antag-2: -38; CHO parental Ca: -12; TAAR1 antag: 13

How did C/C(=N\Nc1ccc(S(N)(=O)=O)cc1[N+](=O)[O-])c1ccccc1O do in these assays?
TAAR1 ag: 5; GPR7 antagonist: -7; OX1R antag-1: 22; OX1R antag-2: -1; CHO parental Ca: -13; TAAR1 antag: -15

What do the screens show for `CC1=CC(C)(C)N2C(=O)C3(NCCc4c3[nH]c3ccccc43)c3cc(C)cc1c32` (stereo unspecified)?
TAAR1 ag: 2; GPR7 antagonist: 8; OX1R antag-1: 11; OX1R antag-2: -3; CHO parental Ca: 4; TAAR1 antag: -15

How did N#C/C(=C/c1ccc(Sc2nc3ccccc3[nH]2)o1)c1cccc(Br)c1 do in these assays?
TAAR1 ag: 7; GPR7 antagonist: -12; OX1R antag-1: 80*; OX1R antag-2: 19; CHO parental Ca: 29; TAAR1 antag: 40

What do the screens show for `Cc1ccnc(SCC(=O)Nc2sc3c(c2C#N)CCCC3)n1`?
TAAR1 ag: 14; GPR7 antagonist: 15; OX1R antag-1: 80*; OX1R antag-2: 74*; CHO parental Ca: 69*; TAAR1 antag: 30

What do the screens show for `O=C(COC(=O)C1CCN(c2ccc(C(F)(F)F)cn2)CC1)Nc1cccc(F)c1`?
TAAR1 ag: 1; OX1R antag-1: 15; OX1R antag-2: -20; CHO parental Ca: -2; TAAR1 antag: 14

How did O=C(/C=C/c1c(Cl)cccc1Cl)NCCc1ccccc1 do in these assays?
TAAR1 ag: 38*; GPR7 antagonist: -8; OX1R antag-1: 7; OX1R antag-2: -11; CHO parental Ca: 6; TAAR1 antag: 44

Results for Nc1ccc(Oc2ccccc2F)nc1 ?
TAAR1 ag: 5; GPR7 antagonist: -8; OX1R antag-1: 31; OX1R antag-2: 11; CHO parental Ca: 11; TAAR1 antag: 7

Results for Cc1cc(C)cc(-n2cccc2/C=C2/C(=N)N3C(=NC2=O)SN=C3S(C)(=O)=O)c1 ?
TAAR1 ag: 0; GPR7 antagonist: -1; OX1R antag-1: 51*; OX1R antag-2: -5; CHO parental Ca: -1; TAAR1 antag: 30

How did CNc1cc(CSC)nc(SCc2ccc(Cl)c(Cl)c2)n1 do in these assays?
TAAR1 ag: 2; GPR7 antagonist: -4; OX1R antag-1: 49*; OX1R antag-2: 55*; CHO parental Ca: -17; TAAR1 antag: 13

Results for CCCc1nc2ccccc2c(C(=O)OCC(=O)Nc2ccc(S(=O)(=O)N3CCOCC3)cc2)c1CC ?
TAAR1 ag: 12; GPR7 antagonist: -7; OX1R antag-1: -2; OX1R antag-2: -16; CHO parental Ca: -16; TAAR1 antag: 22

What do the screens show for `CCOC(=O)c1ccc(NS(=O)(=O)c2cc(-c3nnnn3CC)ccc2OC)cc1`?
TAAR1 ag: 12; GPR7 antagonist: 4; OX1R antag-1: 8; OX1R antag-2: -19; CHO parental Ca: -16; TAAR1 antag: 3

What do the screens show for `Cc1ccccc1OCCCCc1c(C)n[nH]c1C`?
TAAR1 ag: 5; GPR7 antagonist: 2; OX1R antag-1: 39; OX1R antag-2: -1; CHO parental Ca: 6; TAAR1 antag: 0

How did O=C(O)CNc1nc(Cl)ccc1[N+](=O)[O-] do in these assays?
TAAR1 ag: 2; GPR7 antagonist: -12; OX1R antag-1: 64*; OX1R antag-2: -10; CHO parental Ca: -1; TAAR1 antag: 3

Results for CCCCOc1ccc(S(=O)(=O)N2CCCCC2)cc1 ?
TAAR1 ag: 3; GPR7 antagonist: 12; OX1R antag-1: 4; OX1R antag-2: -21; CHO parental Ca: 42*; TAAR1 antag: 6

How did Cc1nnc(SCC(=O)N2CCN(c3ccccc3F)CC2)n1C1CC1 do in these assays?
TAAR1 ag: 3; TAAR1 antag: -14

Results for CC(CNC(=O)Cn1ccc2cc(S(=O)(=O)N3CCCC3)ccc21)c1ccccc1 (stereo unspecified) ?
TAAR1 ag: 9; GPR7 antagonist: -3; OX1R antag-1: 43*; OX1R antag-2: 15; CHO parental Ca: -20; TAAR1 antag: -15

Results for COc1ccc(CNC(=O)CC[C@H]2O[C@@H](n3ccc(=O)[nH]c3=O)[C@H](O)[C@@H]2O)cc1 ?
TAAR1 ag: 3; TAAR1 antag: -14

What do the screens show for `CC(OC(=O)c1ccc([N+](=O)[O-])s1)C(=O)NC1CCCCC1C` (stereo unspecified)?
TAAR1 ag: 0; OX1R antag-1: 38*; OX1R antag-2: -5; CHO parental Ca: -17; TAAR1 antag: -3

Results for Cc1cc(C(=O)COC(=O)c2ccncc2)c(C)n1CCc1ccc(F)cc1 ?
TAAR1 ag: 48*; GPR7 antagonist: 4; OX1R antag-1: -1; OX1R antag-2: -12; CHO parental Ca: 4; TAAR1 antag: 10

How did c1ccc(COCCN2CCN(CCOCc3ccccc3)CC2)cc1 do in these assays?
GPR7 antagonist: 5; OX1R antag-1: 9; OX1R antag-2: -21; CHO parental Ca: -4

How did CC(=O)c1c(C(C)=O)c(C)n(Cc2ccc(Cl)cc2)c1C do in these assays?
TAAR1 ag: 3; GPR7 antagonist: 4; OX1R antag-1: 19; OX1R antag-2: -13; CHO parental Ca: 1; TAAR1 antag: 15

Results for CC(CCc1ccccc1)NC(=O)COC(=O)c1ccc([N+](=O)[O-])cc1 (stereo unspecified) ?
TAAR1 ag: 0; GPR7 antagonist: 2; OX1R antag-1: 13; OX1R antag-2: -23; CHO parental Ca: -18; TAAR1 antag: -4

What do the screens show for `N#Cc1c(NC(=O)CSc2nc3c(c(C(F)(F)F)n2)CCc2ccccc2-3)sc2c1CCCC2`?
TAAR1 ag: 13; GPR7 antagonist: -14; OX1R antag-1: 7; OX1R antag-2: -2; CHO parental Ca: 2; TAAR1 antag: -5

Results for Oc1c(Cl)cc(Cl)cc1Sc1cc(Cl)cc(Cl)c1O ?
GPR7 antagonist: 2; OX1R antag-1: 60*; OX1R antag-2: 73*; CHO parental Ca: 101*

Screening data: PubChem, The Scripps Research Institute Molecular Screening Center
